Data reported in ChEMBL document CHEMBL2150971, “Selective depletion of mutant p53 by cancer chemopreventive isothiocyanates and their structure-activity relationships” (J Med Chem, 2011).
Activity calls are given as the source filed them. The calls are words filed in the database; no cut-off is given here.

Legend:
[1] = tested on: Cellular tumor antigen p53 (Homo sapiens), P04637 [G245C]; assay: Induction of p53 G245C mutant depletion in human NCI-H596 cells at 20 uM by immunoblot analysis; format: cell-based
[2] = tested on: Cellular tumor antigen p53 (Homo sapiens), P04637 [G245C]; assay: Induction of covalent cysteine modification at p53 G245C mutant in human NCI-H596 cells at 100 uM incubated for 1 hr by monochlorobimane fluorometric assay; format: cell-based
[3] = tested on: MDA-MB-231; assay: Induction of apoptosis in human MDA-MB-231 cells expressing p53 R280K mutant at 10 uM incubated for 24 hrs by FITC/Annexin-V staining method; format: functional, cell-based
How it was run: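 MDA-MB-231 cells at 40–50% confluency treated with DMSO or 10 µM in DMSO for 24 h; washed in cold PBS, stained with FITC-Annexin V and propidium iodide, analysed by flow cytometry; early apoptotic (Annexin V+/PI−) fraction; mean ± SD of three experiments, unequal-variance two-sample t-test.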

[4] = tested on: Cellular tumor antigen p53 (Homo sapiens), P04637 [R280K]; assay: Induction of p53 R280K mutant depletion in human MDA-MB-231 cells at 10 uM by immunoblot analysis; format: cell-based
How it was run: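 MDA-MB-231 cells treated with 10 µM for 24 h; whole-cell lysates immunoblotted for p53 (DO-1) with β-actin loading control, ECL.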

[5] = tested on: Cellular tumor antigen p53 (Homo sapiens), P04637 [G245C]; assay: Induction of p53 G245C mutant depletion in human NCI-H596 cells at 40 uM incubated for 2 hrs by immunoblot analysis; format: cell-based
How it was run: (§1)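 H596 cells (G245C p53), maintained in DMEM or RPMI-1640 with 10% FBS, treated either at 15 µM for varying times up to 24 h or at varying concentrations (10–60 µM) for 2 h; whole-cell lysates, equal protein on SDS gels, PVDF, blotted with p53 DO-1 and β-actin antibodies, ECL.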

[6] = tested on: Cellular tumor antigen p53 (Homo sapiens), P04637 [G245C]; assay: Induction of conformational changes in p53 G245C mutant in human NCI-H596 cells at 60 uM incubated for 1 hr at 32 degC by tryptophan fluorescence emission spectroscopy; format: cell-based
How it was run: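 6 µM purified G245C p53 DNA-binding domain incubated 1 h at 32 °C alone, with DMSO or 60 µM agent; intrinsic fluorescence emission 285–400 nm, excitation 280 nm, slit 5 nm, 3 scans averaged.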

[7] = tested on: Cellular tumor antigen p53 (Homo sapiens), P04637 [G245C]; assay: Induction of p53 G245C mutant depletion in human NCI-H596 cells at 10 uM incubated for 2 hrs by immunoblot analysis; format: cell-based; how it was run: as §1
[8] = tested on: Cellular tumor antigen p53 (Homo sapiens), P04637 [G245C]; assay: Induction of p53 G245C mutant depletion in human NCI-H596 cells at 20 uM incubated for 2 hrs by immunoblot analysis; format: cell-based; how it was run: as §1
[9] = target: Cellular tumor antigen p53 (Homo sapiens) (UniProt P04637); assay: Induction of p53 depletion in human MCF10A cells at 15 uM incubated for 2 to 24 hrs by immunoblot analysis; format: cell-based; conditions: MCF-10A
How it was run: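 MCF-10A normal mammary epithelial cells treated with 15 µM for 2, 4, 8 and 24 h; lysates immunoblotted for p53 (DO-1) and β-actin, ECL.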

[10] = target: Cellular tumor antigen p53 (Homo sapiens) (UniProt P04637); assay: Induction of p53 depletion in human MCF7 cells at 20 uM incubated for 2 to 24 hrs by immunoblot analysis; format: cell-based
How it was run: (§2)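 Wild-type p53 lines HCT116, A549 and MCF-7 treated with 20 µM for 2, 4, 8 and 24 h; lysates immunoblotted for p53 (DO-1) and β-actin, ECL.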

[11] = tested on: Cellular tumor antigen p53 (Homo sapiens), P04637 [G245C]; assay: Induction of p53 G245C mutant depletion in human NCI-H596 cells incubated for 2 to 6 hrs by immunoblot analysis; format: cell-based; how it was run: as §1
[12] = tested on: H1299; assay: Induction of non-temperature sensitive p53 175H mutant depletion in human H1299 cells at 15 uM incubated for 24 hrs at 32.5 degC by immunoblot analysis; format: cell-based
[13] = tested on: NCI-H596; assay: Effect on JNK protein expression in human NCI-H596 cells by immunoblot analysis; format: functional, cell-based
How it was run: (§3)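 H596 lung cancer cells treated with 15 µM; whole-cell lysates in HEPES pH 7.4/Triton X-100 lysis buffer with protease and phosphatase inhibitors; equal protein resolved on 4–12% Bis-Tris gels, transferred to PVDF, immunoblotted; ECL detection.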

[14] = tested on: H1299; assay: Induction of non-temperature sensitive p53 175H mutant depletion in human H1299 cells at 15 uM incubated for 24 hrs at 37 degC by immunoblot analysis; format: cell-based
[15] = target: Cellular tumor antigen p53 (Homo sapiens) (UniProt P04637); assay: Induction of p53 depletion in human A549 cells at 20 uM incubated for 2 to 24 hrs by immunoblot analysis; format: cell-based; how it was run: as §2
[16] = tested on: NCI-H596; assay: Effect on p53 mRNA expression in human NCI-H596 cells at 15 uM incubated for 2 to 6 hrs by RT-PCR; format: functional, cell-based
How it was run: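 H596 cells exposed to 15 µM for 2, 4 and 6 h, vehicle DMSO; total RNA extracted, one-step RT-PCR for p53 and β-actin mRNA.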

[17] = target: Cellular tumor antigen p53 (Homo sapiens) (UniProt P04637); assay: Induction of p53 activation in human MCF7 cells at 20 uM incubated for 24 hrs by immunoblot analysis; format: cell-based; how it was run: as §2
[18] = tested on: Cellular tumor antigen p53 (Homo sapiens), P04637 [G245C]; assay: Induction of p53 G245C mutant depletion in human NCI-H596 cells at 15 uM by immunoblot analysis; format: cell-based; conditions: TDE = time-dependent effect; how it was run: as §1
[19] = tested on: H1299; assay: Induction of temperature sensitive p53 143A mutant depletion in human H1299 cells at 15 uM incubated for 24 hrs at 32.5 degC by immunoblot analysis; format: cell-based
[20] = tested on: Cellular tumor antigen p53 (Homo sapiens), P04637 [R273H]; assay: Induction of p53 R273H mutant depletion in human MDA-MB-468 cells at 15 uM by immunoblot analysis; format: cell-based; conditions: TDE = time-dependent effect
How it was run: (§4)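 Mutant-p53 lines SCC-4, MDA-MB-468 and MDA-MB-231 exposed to 15 µM for a time course; lysates immunoblotted with p53 DO-1 and β-actin antibodies, ECL detection.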

[21] = tested on: DU-145; assay: Induction of p53 […] mutant depletion in human DU145 cells at 10 uM by immunoblot analysis; format: cell-based; conditions: TDE = time-dependent effect
How it was run: (§5)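 DU145 and SW480 cells exposed to 10 µM for a time course; lysates immunoblotted with p53 DO-1 and β-actin antibodies, ECL detection.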

[22] = tested on: NCI-H596; assay: Effect on HSP90 protein expression in human NCI-H596 cells by immunoblot analysis; format: functional, cell-based; how it was run: as §3
[23] = tested on: Cellular tumor antigen p53 (Homo sapiens), P04637 [P151S]; assay: Induction of p53 P151S mutant depletion in human SCC4 cells at 15 uM by immunoblot analysis; format: cell-based; conditions: SCC-4, TDE = time-dependent effect; how it was run: as §4
[24] = tested on: MCF7; assay: Induction of apoptosis in human MCF7 cells expressing wild type p53 assessed as caspase-3 activation incubated for 24 hrs; format: functional, cell-based
How it was run: (§6)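 Cells treated with DMSO or drug for 24 h, lysed in ice-cold kit buffer; 100–200 µg protein incubated with Ac-DEVD-p-nitroaniline at 37 °C for 2–4 h; p-nitroanilide read at 405 nm; mean ± SD of three independent experiments.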

[25] = tested on: NCI-H596; assay: Effect on DR5 protein expression in human NCI-H596 cells by immunoblot analysis; format: functional, cell-based; how it was run: as §3
[26] = tested on: MDA-MB-231; assay: Induction of apoptosis in human MDA-MB-231 cells expressing p53 R280K mutant assessed as caspase-3 activation incubated for 24 hrs; format: functional, cell-based; how it was run: as §6
[27] = tested on: SW480; assay: Induction of apoptosis in human SW480 cells expressing p53 R273H mutant assessed as caspase-3 activation incubated for 24 hrs; format: functional, cell-based; how it was run: as §6
[28] = tested on: H1299; assay: Induction of temperature sensitive p53 143A mutant depletion in human H1299 cells at 15 uM incubated for 24 hrs at 37 degC by immunoblot analysis; format: cell-based
[29] = tested on: A549; assay: Induction of apoptosis in human A549 cells expressing wild type p53 assessed as caspase-3 activation incubated for 24 hrs; format: functional, cell-based; how it was run: as §6
[30] = tested on: MDA-MB-468; assay: Induction of apoptosis in human MDA-MB-468 cells expressing p53 R273H mutant assessed as caspase-3 activation incubated for 24 hrs; format: functional, cell-based; how it was run: as §6
[31] = target: Cellular tumor antigen p53 (Homo sapiens) (UniProt P04637); assay: Induction of p53 depletion in human HCT116 cells at 20 uM incubated for 2 to 24 hrs by immunoblot analysis; format: cell-based; conditions: HCT-116; how it was run: as §2
[32] = tested on: NCI-H596; assay: Effect on Bax protein expression in human NCI-H596 cells by immunoblot analysis; format: functional, cell-based; how it was run: as §3
[33] = tested on: Cellular tumor antigen p53 (Homo sapiens), P04637 [R273H]; assay: Induction of p53 R273H mutant depletion in human SW480 cells at 10 uM by immunoblot analysis; format: cell-based; conditions: TDE = time-dependent effect; how it was run: as §5
[34] = tested on: HCT-116; assay: Induction of apoptosis in human HCT116 cells expressing wild type p53 assessed as caspase-3 activation incubated for 24 hrs; format: functional, cell-based; how it was run: as §6
[35] = tested on: NCI-H596; assay: Induction of apoptosis in human NCI-H596 cells expressing p53 G245C mutant assessed as caspase-3 activation incubated for 24 hrs; format: functional, cell-based; how it was run: as §6
[36] = tested on: Cellular tumor antigen p53 (Homo sapiens), P04637 [R280K]; assay: Induction of p53 R280K mutant depletion in human MDA-MB-231 cells at 15 uM by immunoblot analysis; format: cell-based; conditions: TDE = time-dependent effect; how it was run: as §4
[37] = tested on: Cellular tumor antigen p53 (Homo sapiens), P04637 [G245C]; assay: Induction of p53 G245C mutant depletion in human NCI-H596 cells at 60 uM after 2 hrs by immunoblot analysis; format: cell-based; how it was run: as §1
[38] = tested on: Cellular tumor antigen p53 (Homo sapiens), P04637 [G245C]; assay: Induction of p53 G245C mutant depletion in human NCI-H596 cells at 15 uM up to 24 hrs by immunoblot analysis; format: cell-based; how it was run: as §1

S=C=NC(c1ccccc1)(c1ccccc1)c1ccccc1
Activity [1]: inactive | Activity [2]: inactive | Activity [3]: inactive | Activity [4]: inactive

S=C=NCCCCCCc1ccccc1
Activity [1]: Active | Activity [4]: Active

S=C=NCCCc1ccccc1
Activity [1]: Active | Activity [2]: Active | Activity [3]: Active | Activity [4]: Active

S=C=NCCCCc1ccccc1
Activity [1]: Active | Activity [3]: Active | Activity [4]: Active

C[S+]([O-])CCCCN=C=S (centres undefined)
Activity [5]: inactive | Activity [1]: inactive | Activity [2]: inactive | Activity [3]: inactive | Activity [6]: inactive | Activity [4]: inactive

S=C=NCc1ccccc1
Activity [1]: Active | Activity [2]: Active | Activity [3]: Active | Activity [6]: Active | Activity [7]: Active | Activity [8]: Active | Activity [4]: Active

COc1ccc(CN=C=S)cc1
Activity [1]: Active | Activity [2]: Active | Activity [4]: Active

S=C=NCCc1ccccc1
Activity [9]: inactive | Activity [10]: inactive | Activity [11]: Dose-dependent effect | Activity [12]: Active | Activity [13]: inactive | Activity [14]: Active | Activity [1]: Active | Activity [15]: inactive | Activity [2]: Active | Activity [16]: inactive | Activity [17]: Active | Activity [18]: tde | Activity [19]: inactive | Activity [20]: tde | Activity [21]: tde | Activity [22]: inactive | Activity [23]: tde | Activity [24]: inactive | Activity [25]: inactive | Activity [26]: Active | Activity [27]: Active | Activity [28]: Active | Activity [29]: inactive | Activity [30]: Active | Activity [31]: inactive | Activity [32]: inactive | Activity [33]: tde | Activity [34]: inactive | Activity [35]: Active | Activity [36]: tde | Activity [4]: Active

S=C=NCc1ccc(Cl)cc1
Activity [1]: Active | Activity [2]: Active | Activity [4]: Active

CNCCc1ccccc1
Activity [37]: inactive | Activity [1]: inactive | Activity [38]: inactive

S=C=Nc1ccccc1
Activity [1]: inactive | Activity [2]: inactive | Activity [4]: inactive

S=C=NCC1CCCCC1
Activity [1]: inactive | Activity [2]: inactive | Activity [3]: inactive | Activity [4]: inactive

S=C=NCc1ccc(Oc2ccccc2)cc1
Activity [1]: Active | Activity [6]: Active | Activity [4]: Active

C[C@@H](N=C=S)c1ccccc1
Activity [1]: inactive | Activity [6]: Active | Activity [4]: inactive

S=C=NCCCCCc1ccccc1
Activity [1]: Active | Activity [4]: Active

S=C=NCC(c1ccccc1)c1ccccc1
Activity [1]: Active | Activity [2]: Active | Activity [3]: Active | Activity [4]: Active

C=CCN=C=S
Activity [5]: inactive | Activity [1]: inactive | Activity [2]: inactive | Activity [4]: inactive
